Published values pooled from the literature.
Each line is one published result; the experiments were not run side by side.
Target: Serine/threonine-protein kinase Chk1 (CHEK1, Homo sapiens, UniProt O14757)
Sequence (O14757 1-476, as in one of the studies): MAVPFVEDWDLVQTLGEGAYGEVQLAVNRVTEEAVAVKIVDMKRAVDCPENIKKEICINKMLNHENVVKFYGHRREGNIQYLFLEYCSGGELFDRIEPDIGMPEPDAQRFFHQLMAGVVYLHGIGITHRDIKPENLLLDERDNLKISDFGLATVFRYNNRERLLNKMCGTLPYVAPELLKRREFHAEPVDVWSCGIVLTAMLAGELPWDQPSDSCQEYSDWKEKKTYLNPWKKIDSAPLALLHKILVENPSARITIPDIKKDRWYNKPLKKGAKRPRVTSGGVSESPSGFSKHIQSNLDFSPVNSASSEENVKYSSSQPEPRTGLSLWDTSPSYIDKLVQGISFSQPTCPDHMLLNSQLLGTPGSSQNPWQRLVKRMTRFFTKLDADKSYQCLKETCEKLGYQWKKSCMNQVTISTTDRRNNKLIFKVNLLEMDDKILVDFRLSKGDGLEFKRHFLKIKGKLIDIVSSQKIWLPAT

N#Cc1ccccc1CSc1nnc2c(n1)[nH]c1ccccc12 — remaining binding (binding, competition with immobilised ligand; 10 µM): 87%
CN(C)c1ncc(F)c(-c2cnn3ncccc23)n1 — remaining binding (binding; 1 µM): 87%
CC(C)(C)c1ccc(-c2nc(CBr)nn2-c2cccc(O)c2)cc1 — remaining binding (cell-free assay, competition with immobilised ligand; 10 µM): 86%
O=C(NCC1CCOCC1)c1n[nH]cc1NC(=O)c1c(F)cccc1F — remaining binding (binding, competition with immobilised ligand; 1 µM): 100%
N[C@H]1CCN(c2nccc(-c3cnn4ncccc34)n2)C1 — remaining binding (binding; 1 µM): 100%
Cc1nc(C2CCN(C(=O)c3ccc(OC(F)(F)F)cc3N)CC2)c2ncc(N3CCN(C)CC3)cc2n1 — remaining binding (cell-free assay, competition with immobilised ligand; 1 µM): 100%
c1cnn2ncc(-c3ccnc(N4CCC45COC5)n3)c2c1 — remaining binding (binding; 1 µM): 89%
CNC(=O)[C@@H]1CC[C@@H](n2c(-c3ccc4cnccc4c3)nc3ccc(C(=O)NCc4cccc(C(N)=O)c4)cc32)C1 — remaining binding (binding, competition with immobilised ligand; 1 µM): 100%
C[C@H]1CCN(c2nccc(-c3cnn4ncccc34)n2)C1 — remaining binding (binding; 1 µM): 76%
CC(=O)c1c(NS(C)(=O)=O)c2cc(-c3ccc(Cl)cc3)c(-c3ccc(Cl)cc3Cl)nc2n(C)c1=O — remaining binding (cell-free assay, competition with immobilised ligand; 1 µM): 100%
CN(CCCC(F)(F)F)c1nccc(-c2cnn3ncccc23)n1 — remaining binding (binding; 1 µM): 100%
Cc1cnc(Nc2ccc(C(=O)N3CCC(N4CCCC4)CC3)cc2)nc1-c1cc2ccccc2s1 — remaining binding (binding, competition with immobilised ligand; 1 µM): 33%
CN(c1nccc(-c2cnn3ncccc23)n1)C1CC1 — remaining binding (binding; 1 µM): 78%
CC(C)CC(=O)N1CCc2nc(-c3ccc(Br)cc3)nc(N(C)Cc3ccccc3)c2C1 — remaining binding (cell-free assay, competition with immobilised ligand; 0.1 µM): 100%
Cc1cnn2ncc(-c3ccnc(N(C)C)n3)c2c1 — remaining binding (binding; 1 µM): 100%
CC(=O)Nc1c(C(C)=O)c(=O)n(C)c2nc(-c3ccc(Cl)cc3Cl)c(-c3ccc(Cl)cc3)cc12 — remaining binding (cell-free assay, competition with immobilised ligand; 1 µM): 100%
O=C(NCCCN1CCOCC1)c1ccc(Nc2nccc(-c3cc4ccccc4s3)n2)cc1 — remaining binding (binding, competition with immobilised ligand; 1 µM): 100%
CN(C)C(=O)Cn1cc(-c2nc([C@@](C)(c3ccc(-c4cnc(N)nc4)cc3)C3CC3)no2)cn1 — remaining binding (cell-free assay, competition with immobilised ligand; 1 µM): 85%
CCN1CCN(Cc2ccc(C(=O)Nc3ccc(C)c(Oc4ccc5c(c4)CC(=O)N5)c3)cc2C(F)(F)F)CC1 — remaining binding (binding, competition with immobilised ligand; 1 µM): 100%
FC(F)(F)c1ccc2c(c1)nc(-c1cccnc1)n2C1CC1 — remaining binding (cell-free assay, competition with immobilised ligand; 1 µM): 100%
O=C(c1ccc(Nc2ncc(Cl)c(-c3cc4ccccc4s3)n2)cc1)N1CCC(N2CCCC2)CC1 — remaining binding (binding, competition with immobilised ligand; 1 µM): 54%
Cc1cc(C)c(-n2ccn3nc(-c4cccnc4)cc23)cc1NC(=O)c1cc(C#N)cc(S(F)(F)(F)(F)F)c1 — remaining binding (cell-free assay, competition with immobilised ligand; 0.1 µM): 86%
C[C@@H]1CN(c2ccc3ncc(-c4ccc5[nH]nc(C6CC6)c5c4)n3n2)C[C@H](C)O1 — remaining binding (binding, competition with immobilised ligand; 50 nM): 91%
